Shown are actives, neighbours in structure and some others; about 2.3% of the full set was active somewhere.
ADAM17 inh: ADAM17 inhibition, QFRET primary screen; P78536; recombinant ADAM17, EDANS/DABCYL FRET peptide cleavage; inhibition, % at 6.95 µM; 0.83% of 370,000 active; AID 720648;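 active means inhibition above the mean of compounds lying between control limits plus 3 SD, set per campaign, cut at about 8.5% in these data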;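 further: 0% = DMSO-only wells as the low control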
PLC-gamma1 inh: PLC-gamma1 (human) inhibition, primary screen | P19174 | purified PLC-gamma1, fluorogenic substrate, fluorescence | inhibition, % at 12.2 µM | 0.84% of 370,000 active; in the data active means inhibition above about 9.5%
Tb MetRS inh: blocks T. brucei methionyl-tRNA synthetase activity | purified T. brucei MetRS, ATP depletion, Kinase-Glo luminescence | inhibition, % at 11.9 µM | 0.4% of 360,000 active | AID 624268;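 active means inhibition above a per-plate cutoff of the control wells' mean inhibition plus 3 SD, cut at about 5.5% in these data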;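 further: 0% = DMSO wells median and 100% = median of wells with control inhibitor compound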
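Test system: purified T. brucei MetRS enzyme. Also added: ATP, methionine and E. coli bulk tRNA substrates. Compound: 11.9 µM single point. Schedule: 15 min enzyme-compound preincubation, 2 h reaction, 10 min detection, 25 °C. Signal: luciferase luminescence of residual ATP, Kinase-Glo. Evaluation: percent inhibition versus plate control medians. Controls: DMSO wells, low control.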
PLC-beta3 inh: PLC-beta3 (human) inhibition, primary screen; Q01970; Purified PLC-beta3, fluorogenic substrate, fluorescence; inhibition, % at 12.2 µM; 0.18% of 370,000 active; AID 720704; in the data active means inhibition above about 11%;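 further: 0% = median of compound wells on plate and 100% = full blocker control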
ADAM10 inh: inhibits human ADAM10; recombinant ADAM10, EDANS/DABCYL FRET peptide cleavage, 3 h; inhibition, % at 7 µM; AID 720582; 0.62% of 370,000 active; O14672;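 active means inhibition above a per-campaign cutoff equal to the mean of compounds falling between control-based bounds plus 3 SD, cut at about 20% in these data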;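 further: 0% = DMSO wells while the 100% control is not disclosed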
ADAM10 counter: inhibits human ADAM10 in ADAM17 exosite counter-screen; 47% of 2,900 active; AID 743256; inhibition, % at 6.95 µM; recombinant ADAM10, EDANS/DABCYL FRET peptide cleavage, 3 h; shares compounds with ADAM17 inh;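 active means mean inhibition over the triplicate runs exceeds the activity threshold set in the earlier primary screen, cut at about 20% in these data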;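 further: 0% = DMSO wells and 100% = marimastat wells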
ADAM17 confirm: human ADAM17 inhibition, confirmation; inhibition, % at 6.95 µM; shares compounds with ADAM17 inh; 65% of 2,900 active; recombinant ADAM17, EDANS/DABCYL QFRET peptide cleavage;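 active means mean inhibition across replicates above the hit cutoff set in the primary screen, cut at about 8.5% in these data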;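 further: 0% = DMSO wells and 100% = marimastat wells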
The depositor's hits bear a star; . = no result shown.

SMILES	ADAM17 inh	PLC-gamma1 inh	Tb MetRS inh	PLC-beta3 inh	ADAM10 inh	ADAM10 counter	ADAM17 confirm
CC(C)C(=O)N1CCN(c2ccc(NC(=O)c3cccs3)cc2Cl)CC1	9.1*	8	0	2	11	8	6
CCN1CCN(Cc2ccc(NC(=O)c3ccc(C)c(NC(=O)C(=O)c4c[nH]c5ccccc45)c3)cc2C(F)(F)F)CC1	7	-10	1	-9	18	.	.
O=C(CN1CCN(Cc2ccccc2)CC1)Nc1cccc(S(=O)(=O)N2CCCCCC2)c1	8.9*	3	0	4	14	22*	11*
CCc1nc2c(OCC(=O)c3ccc(F)cc3)cccn2c1N(C)C(=O)c1cccs1	-2	-1	-1	-1	-16	.	.
Cc1ccc(C)c(OC(=O)c2cncc(Br)c2)c1	4	5	0	2	10	.	.
N=C(N)SCc1ccccc1Cl	9.4*	2	0	2	-4	8	4
CC1=NN(c2ccccc2)C(=O)C1C(=S)SC1CC(=O)NC1=O (stereo unspecified)	1	5	0	0	-4	.	.
O=C(CCSc1ccccc1)Nc1nccs1	-5	0	-1	-1	-6	.	.
Nc1n[nH]c(N)c1N=Nc1ccccc1F	1	6	0	3	2	.	.
O=C(NC(Nc1nc2ccc([N+](=O)[O-])cc2s1)(C(F)(F)F)C(F)(F)F)c1ccccc1Cl	11*	-9	1	-12	16	22*	13*
COc1ccc(NC(=O)CSc2nnc(-c3ccccc3Cl)n2Cc2ccco2)c(OC)c1	3	5	-1	7	14	.	.
C[C@@H]1CN([C@H](C)CO)C(=O)c2cc(NS(=O)(=O)c3ccc(F)cc3)ccc2O[C@@H]1CN(C)Cc1ccc(Cl)c(Cl)c1	9.6*	3	-3	4	14	39*	19*
O=C(NCc1ccncc1)c1ccc2nc([C@@H]3O[C@H](CO)[C@H](O)[C@H](O)[C@H]3O)[nH]c2c1	4	5	0	7	-2	.	.
C=C(C)CN1CCN(S(=O)(=O)c2ccc(C)c(N(C)S(=O)(=O)c3ccc(C)cc3)c2C)CC1	10*	2	0	1	6	14	11*
COc1ccc(NC(=O)c2ccc(S(=O)(=O)N3CCCCC3)cc2)cc1OC	9.0*	8	0	-5	18	10	10*
C#CCNC(=O)C[C@@H]1C[C@@]2(C(=O)OCC)CCCC=C2N(CCCCCCCC)C1=O	1	-1	-1	1	4	.	.
CCS(=O)(=O)Nc1ccc2c(c1)C(=O)N(C)[C@@H]1CC[C@H](CC(=O)N[C@@H]3CCN(Cc4ccccc4)C3)O[C@H]1CO2	-6	3	.	-2	-14	.	.
C[C@H](CO)N1C[C@H](C)[C@@H](CN(C)C(=O)NC2CCCCC2)Oc2ccc(NS(=O)(=O)c3ccc(F)cc3)cc2C1=O	-1	-1	0	0	2	.	.
CCOC(=O)Cc1csc(NC(=O)CCc2ccccc2)n1	-3	2	0	-6	-1	.	.
O=C(O)Cc1c[nH]c2ccccc12	0	1	0	5	-2	.	.
CCCc1cc(-c2[nH]ncc2-c2ccc3c(c2)OCCCO3)c(O)cc1O	11*	2	0	-1	4	27*	14*
O=C(N/N=C/c1ccc[nH]1)c1cc(-c2ccc(Cl)cc2)nc2ccccc12	9.6*	-47	0	-78	16	22*	15*
S=c1[nH]nc(C2CCCCC2)n1/N=C/C=C/c1ccccc1	9.2*	6	-1	2	17	19	11*
O=C1/C(=C\c2cccc(O)c2)SC(=S)N1Cc1ccccc1	8.8*	6	-1	-7	10	13	6
O=[N+]([O-])c1c(Nc2ccccc2O)cc(N2CCOCC2)c2nonc12	-2	3	0	1	6	.	.
CCc1ccc2oc(C(=O)NCC(c3ccc(OC)cc3)N3CCCCC3)c(C)c2c1 (stereo unspecified)	-4	4	1	-12	-5	.	.
COc1ccccc1N=Nc1nc(-c2ccccc2)c(-c2ccccc2)[nH]1	12*	3	1	7	18	15	10*
O=C(Nc1ccc2nc(-c3cccnc3)[nH]c2c1)c1ccco1	-4	-8	0	-10	-13	.	.

Assay outcomes deposited in PubChem by The Scripps Research Institute Molecular Screening Center.
